Results from article PMC7571300 (ACS Pharmacology & Translational Science, 2020).

Assays:
EV-A71 2A^pro [1] = molecular target: T1, EV-A71 2A^pro (Enterovirus A71, UniProt B9VUU3); assay: FRET-based enzymatic assay; assay type: biochemical
T1 sequence (B9VUU3 863-1012): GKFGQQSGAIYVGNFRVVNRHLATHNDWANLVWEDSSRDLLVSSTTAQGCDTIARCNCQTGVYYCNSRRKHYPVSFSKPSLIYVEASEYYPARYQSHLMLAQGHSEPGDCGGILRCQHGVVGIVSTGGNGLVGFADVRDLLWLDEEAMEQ

EV-A71 3C^pro [2] = molecular target: T2, EV-A71 3C^pro (Enterovirus A71, UniProt B9VUU3); assay: FRET-based enzymatic assay; assay type: biochemical
EV-D68 2A^pro [3] = molecular target: T3, EV-D68 2A^pro (Enterovirus D68, UniProt A0A097BW19); assay: FRET-based enzymatic assay; assay type: biochemical
T3 sequence (A0A097BW19 863-1009): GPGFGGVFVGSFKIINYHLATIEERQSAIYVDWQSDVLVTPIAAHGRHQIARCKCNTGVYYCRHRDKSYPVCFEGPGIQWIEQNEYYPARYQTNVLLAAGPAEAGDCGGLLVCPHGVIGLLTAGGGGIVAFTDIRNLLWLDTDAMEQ

EV-D68 3C^pro [4] = molecular target: T4, EV-D68 3C^pro (Enterovirus D68, UniProt A0A097BW19); assay: biochemical
T4 sequence (A0A097BW19 1550-1732): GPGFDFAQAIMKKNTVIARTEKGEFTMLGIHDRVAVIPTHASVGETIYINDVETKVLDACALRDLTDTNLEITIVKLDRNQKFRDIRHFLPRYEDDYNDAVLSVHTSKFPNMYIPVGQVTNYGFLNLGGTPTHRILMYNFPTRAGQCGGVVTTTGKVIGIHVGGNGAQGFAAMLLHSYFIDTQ

SARS-CoV-2 M^pro [5] = molecular target: T5, SARS-CoV-2 M^pro (Severe acute respiratory syndrome coronavirus 2, UniProt P0DTD1); assay: Thermal shift binding assay; settings: 4 mM DTT; 40 μM compound (shikonin 10 μM); 3 μM protease
SARS-CoV-2 PL^pro = SARS-CoV-2 PL^pro (Severe acute respiratory syndrome coronavirus 2, UniProt P0DTD1); assay: Thermal shift binding assay; settings: 4 mM DTT; 40 μM compound (shikonin 10 μM); 3 μM protease
Outline: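 SARS-CoV-2 PLpro (ORF1ab 1564–1876, strain WIV04) was expressed from pET28b(+) in BL21(DE3) (0.5 mM IPTG, 18 °C, 24 h), Ni-NTA purified and eluted with 300 mM imidazole. Protein (3 μM) in 50 mM HEPES pH 7.5, 0.01% Triton X-100, with or without 4 mM DTT, sat with test compound or DMSO for 30 min at 30 °C. SYPRO orange (1×) was added and a 20–90 °C ramp at 0.05 °C/s applied. Tm was from a Boltzmann fit.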

EV-A71 2A^pro [6] = molecular target: T1, EV-A71 2A^pro; assay: Thermal shift binding assay; settings: 4 mM DTT; 40 μM compound (shikonin 10 μM); 3 μM protease
Outline: (§1)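 Codon-optimised 2Apro was expressed in E. coli from pET28b(+), from EV-A71/7D3 or EV-D68 US/KY/14–18953. Protease (3 μM) in 50 mM Tris pH 7.0, 150 mM NaCl, 10% glycerol, with or without 4 mM DTT, was preincubated with test compound or DMSO at 30 °C for 30 min. SYPRO orange (1×) was then added and fluorescence followed over 20–90 °C at 0.05 °C/s. Tm was taken as the transition mid log (Boltzmann model).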

EV-A71 3C^pro [7] = molecular target: T2, EV-A71 3C^pro; assay: Thermal shift binding assay; settings: 4 mM DTT; 40 μM compound (shikonin 10 μM); 3 μM protease
Outline: (§2)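 3Cpro (EV-A71/7D3 or EV-D68 US/KY/14–18953; codon-optimised, pET28b(+), BL21(DE3), 0.5 mM IPTG at 18 °C for 24 h, Ni-NTA purified) was used at 3 μM. Buffer was 50 mM Tris pH 7.0, 150 mM NaCl, 1 mM EDTA, 10% glycerol, with or without 4 mM DTT. Protease was preincubated with test compound or DMSO (30 °C, 30 min), then SYPRO orange (1×) added and a 20–90 °C ramp (0.05 °C/s) run. Tm came from a Boltzmann fit.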

EV-D68 2A^pro [8] = molecular target: T3, EV-D68 2A^pro; assay: Thermal shift binding assay; settings: 4 mM DTT; 40 μM compound (shikonin 10 μM); 3 μM protease
Outline: as §1

EV-D68 3C^pro [9] = molecular target: T4, EV-D68 3C^pro; assay: Thermal shift binding assay; settings: 4 mM DTT; 40 μM compound (shikonin 10 μM); 3 μM protease
Outline: as §2

SARS-CoV-2 M^pro [10] = molecular target: T5, SARS-CoV-2 M^pro; assay type: binding; settings: 10-40 μM drug; for Ligand binding to M^pro dimer: with 4 mM DTT; for Ligands bound per M^pro dimer: without DTT
in vitro = settings: human, CC50 (EV-A71 CPE assay conditions), RD cells, no virus, 37 °C, no MgCl2
SARS-CoV-2 = settings: at 10 μM; cited from earlier work
[11] = EV-A71 2A^pro IC50, with 4 mM DTT
[12] = EV-A71 3C^pro IC50, with 4 mM DTT
[13] = EV-D68 2A^pro IC50, with 4 mM DTT
[14] = EV-D68 3C^pro IC50, with 4 mM DTT

## CC(C)=CC[C@@H](O)C1=CC(=O)c2c(O)ccc(O)c2C1=O [shikonin]
EV-A71 2A^pro [1]; EV-A71 2A^pro IC50, no DTT
  IC50: 36 ± 20.5 µM
EV-A71 2A^pro [1]; [11]
  IC50: > 60 µM
EV-A71 3C^pro [2]; EV-A71 3C^pro IC50, no DTT
  IC50: 500 ± 200 nM
EV-A71 3C^pro [2]; [12]
  IC50: > 60000 nM
EV-D68 2A^pro [3]; EV-D68 2A^pro IC50, no DTT
  IC50: 37 ± 14.2 µM
EV-D68 2A^pro [3]; [13]
  IC50: > 60 µM
EV-D68 3C^pro [4]; EV-D68 3C^pro IC50, no DTT
  IC50: 1200 ± 700 nM
EV-D68 3C^pro [4]; [14]
  IC50: > 60000 nM
SARS-CoV-2 M^pro [5]
  Tm change, SARS-CoV-2 M^pro: no Tm change
SARS-CoV-2 PL^pro
  Tm change, SARS-CoV-2 PL^pro: no Tm change
EV-A71 2A^pro [6]
  Tm change, EV-A71 2A^pro: no Tm change
EV-A71 3C^pro [7]
  Tm change, EV-A71 3C^pro: no Tm change
EV-D68 2A^pro [8]
  Tm change, EV-D68 2A^pro: no Tm change
EV-D68 3C^pro [9]
  Tm change, EV-D68 3C^pro: no Tm change
SARS-CoV-2 M^pro [10]
  Ligand binding to M^pro dimer: completely disrupted
  Ligands bound per M^pro dimer: up to four ligands per dimer
In vitro
  CC50: 0.8 µM

## CCC[C@H](NC(=O)[C@@H]1[C@H]2CCC[C@H]2CN1C(=O)[C@@H](NC(=O)[C@@H](NC(=O)c1cnccn1)C1CCCCC1)C(C)(C)C)C(=O)C(=O)NC1CC1 [telaprevir]
EV-A71 2A^pro [1]; EV-A71 2A^pro IC50, no DTT
  IC50: 1.8 ± 0.9 µM
EV-A71 2A^pro [1]; [11]
  IC50: 1.3 µM
EV-D68 2A^pro [3]; EV-D68 2A^pro IC50, no DTT
  IC50: 0.1 µM
EV-A71 2A^pro [6]
  Tm change, EV-A71 2A^pro: increased the Tm
EV-D68 2A^pro [8]
  Tm change, EV-D68 2A^pro: increased the Tm

## O=c1sn(-c2cccc3ccccc23)c(=O)n1Cc1ccccc1 [tideglusib]
EV-A71 2A^pro [1]; EV-A71 2A^pro IC50, no DTT
  IC50: 3.4 ± 2.9 µM
EV-A71 2A^pro [1]; [11]
  IC50: > 60 µM
EV-A71 3C^pro [2]; EV-A71 3C^pro IC50, no DTT
  IC50: 1200 ± 100 nM
EV-A71 3C^pro [2]; [12]
  IC50: > 60000 nM
EV-D68 2A^pro [3]; EV-D68 2A^pro IC50, no DTT
  IC50: 1.3 ± 0.7 µM
EV-D68 2A^pro [3]; [13]
  IC50: > 60 µM
EV-D68 3C^pro [4]; EV-D68 3C^pro IC50, no DTT
  IC50: 600 ± 300 nM
EV-D68 3C^pro [4]; [14]
  IC50: > 60000 nM
SARS-CoV-2 M^pro [5]
  Tm change, SARS-CoV-2 M^pro: no Tm change
SARS-CoV-2 PL^pro
  Tm change, SARS-CoV-2 PL^pro: no Tm change
EV-A71 2A^pro [6]
  Tm change, EV-A71 2A^pro: no Tm change
EV-A71 3C^pro [7]
  Tm change, EV-A71 3C^pro: no Tm change
EV-D68 2A^pro [8]
  Tm change, EV-D68 2A^pro: no Tm change
EV-D68 3C^pro [9]
  Tm change, EV-D68 3C^pro: no Tm change
SARS-CoV-2 M^pro [10]
  Ligand binding to M^pro dimer: did not bind
  Ligands bound per M^pro dimer: did not bind
SARS-CoV-2
  Reduction of viral replication, viral titer reduction assay: no significant antiviral effect
In vitro
  CC50: 16.6 µM
